Measurements reported in ChEMBL document CHEMBL1126705, “16 beta-([18F]fluoro)estrogens: systematic investigation of a new series of fluorine-18-labeled estrogens as potential imaging agents for estrogen-receptor-positive breast tumors” (J Med Chem, 1993).

Assays:
Rattus norvegicus [1] = assay: Tested in vivo for the biodistribution in rat liver after 3 hours following an intravenous dose of 50 microCi of drug in 10%ethanol saline; assay type: ADME, organism-based
In short: (§1)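 Immature (25-day-old) female Sprague-Dawley rats, ether-anesthetized, given the fluorine-18-labeled estrogen by femoral vein injection in 10% ethanol saline. […] Other groups were killed by decapitation at 1 or 3 h. Blood and organs were weighed and gamma-counted. Data are % injected dose/g, mean ± SD, typically n = 5 per group.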

Rattus norvegicus [2] = assay: Tested in vivo for the biodistribution in rat liver at 1 hour after intravenous dose of 50 microCi of drug in 10%ethanol saline; assay type: ADME, organism-based; in short: as §1
Rattus norvegicus [3] = assay: Tested in vivo for the biodistribution in rat uterus/blood at 1 hour after intravenous dose of 50 microCi of the drug and 15 ug of estradiol; assay type: ADME, organism-based
In short: (§2)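 Female Sprague-Dawley rats, 25 days old (~40–53 g), ether-anesthetized, given the 18F-labeled estrogen iv via femoral vein in 10% ethanol saline. […] Others were sacrificed by decapitation at 1 or 3 h. Blood and organs were excised, weighed and gamma counted as % injected dose/g, mean ± SD, typically n = 5 (4–6).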

Rattus norvegicus [4] = assay: Tested in vivo for the biodistribution in rat uterus/blood at 1 hour after intravenous dose of 50 microCi of drug in 10%ethanol saline; assay type: ADME, organism-based; in short: as §2
Rattus norvegicus [5] = assay: Tested in vivo for the biodistribution in blood of female rat at 1 hour after intravenous dose of 50 microCi of drug in 10%ethanol saline; assay type: ADME, organism-based
In short: (§3)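 Ether-anesthetized 25-day-old female Sprague-Dawley rats (~40–53 g) got the [18F] tracer in 10% ethanol saline via femoral vein. Rats were decapitated at 1 or 3 h, and blood and organs were weighed and gamma-counted. Values are % injected dose/g as mean ± SD, n = 5 per time point.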

[6] = biological target: T1, Estrogen receptor (Rattus norvegicus) (UniProt P06211+Q62986)
Rattus norvegicus [7] = assay: Tested in vivo for the biodistribution in rat uterus at 1 hour after intravenous dose of 50 microCi of the drug and 15 ug of estradiol; assay type: ADME, organism-based; in short: as §2
[8] = biological target: T2, Alpha-fetoprotein (Rattus norvegicus) (UniProt P02773); assay: Relative binding affinity for Alphafetoprotein
T2 sequence (whole entry): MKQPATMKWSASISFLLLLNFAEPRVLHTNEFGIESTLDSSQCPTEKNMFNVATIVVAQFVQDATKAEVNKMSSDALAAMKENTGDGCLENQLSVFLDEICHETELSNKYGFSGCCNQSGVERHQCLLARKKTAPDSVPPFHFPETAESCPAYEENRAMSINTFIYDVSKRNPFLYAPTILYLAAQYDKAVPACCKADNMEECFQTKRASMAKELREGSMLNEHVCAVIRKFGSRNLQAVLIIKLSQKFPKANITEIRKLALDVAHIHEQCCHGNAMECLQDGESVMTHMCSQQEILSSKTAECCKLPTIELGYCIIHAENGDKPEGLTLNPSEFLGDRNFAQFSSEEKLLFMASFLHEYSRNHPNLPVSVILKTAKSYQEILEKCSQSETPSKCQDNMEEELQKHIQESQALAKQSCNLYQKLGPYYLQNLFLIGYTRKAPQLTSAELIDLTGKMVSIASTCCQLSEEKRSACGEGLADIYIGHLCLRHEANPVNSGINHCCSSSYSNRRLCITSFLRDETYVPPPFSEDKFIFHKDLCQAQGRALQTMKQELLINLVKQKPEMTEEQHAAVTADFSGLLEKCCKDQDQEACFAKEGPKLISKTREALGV

Rattus norvegicus [9] = assay: Tested in vivo for the biodistribution in rat thymus at 1 hour after intravenous dose of 50 microCi of the drug and 15 ug of estradiol; assay type: ADME, organism-based; in short: as §1
Rattus norvegicus [10] = assay: Tested in vivo for the biodistribution in rat thymus after 3 hours following an intravenous dose of 50 microCi of drug in 10%ethanol saline; assay type: ADME, organism-based; in short: as §1
[11] = Tested in vivo for the biodistribution in rat fat after 3 hours following an intravenous dose of 50 microCi of drug in 10%ethanol saline; parameters: species or system Adipose tissue; in short: as §3
Rattus norvegicus [12] = assay: Tested in vivo for the biodistribution in rat muscle after 3 hours following an intravenous dose of 50 microCi of drug in 10%ethanol saline; assay type: ADME, organism-based, Muscle tissue; in short: as §1
[13] = Partition coefficient (logP); assay type: physicochemical; conditions: octanol/water
In short: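 Octanol/water log P estimated from log k'w measured by reversed-phase HPLC (Minick method) on a C8 silica column.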

Rattus norvegicus [14] = assay: Tested in vivo for the biodistribution in rat uterus/muscle at 1 hour after intravenous dose of 50 microCi of the drug and 15 ug of estradiol; assay type: ADME, organism-based, Muscle tissue; in short: as §2
Rattus norvegicus [15] = assay: Tested in vivo for the biodistribution in rat thymus at 1 hour after intravenous dose of 50 microCi of drug in 10%ethanol saline; assay type: ADME, organism-based; in short: as §1
Rattus norvegicus [16] = assay: Tested in vivo for the biodistribution in rat bone after 3 hours following an intravenous dose of 50 microCi of drug in 10%ethanol saline; assay type: ADME, organism-based, Bone element; in short: as §3
[17] = biological target: T3, Sex hormone-binding globulin (Homo sapiens) (UniProt P04278); assay: Relative binding affinity against sex steroid binding protein (SBP)
T3 sequence (whole entry): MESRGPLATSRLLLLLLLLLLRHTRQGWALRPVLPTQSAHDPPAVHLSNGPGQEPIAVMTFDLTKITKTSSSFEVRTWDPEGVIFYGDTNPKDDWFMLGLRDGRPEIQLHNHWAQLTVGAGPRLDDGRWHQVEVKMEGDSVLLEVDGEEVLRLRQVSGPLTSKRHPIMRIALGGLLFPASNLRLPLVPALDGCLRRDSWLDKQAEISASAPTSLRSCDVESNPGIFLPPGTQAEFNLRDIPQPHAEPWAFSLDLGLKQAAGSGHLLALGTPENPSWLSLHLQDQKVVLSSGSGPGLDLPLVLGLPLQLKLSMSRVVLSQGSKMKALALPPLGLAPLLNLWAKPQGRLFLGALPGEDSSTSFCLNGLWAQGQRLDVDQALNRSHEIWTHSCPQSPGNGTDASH

Rattus norvegicus [18] = assay: Tested in vivo for the biodistribution in rat ovaries at 1 hour after intravenous dose of 50 microCi of the drug and 15 ug of estradiol; assay type: ADME, organism-based, Female gonad; in short: as §1
Rattus norvegicus [19] = assay: Tested in vivo for the biodistribution in rat uterus/blood after 3 hours following an intravenous dose of 50 microCi of drug in 10%ethanol saline; assay type: ADME, organism-based; in short: as §2
Rattus norvegicus [20] = assay: Tested in vivo for the biodistribution in blood of female rat at 1 hour after intravenous dose of 50 microCi of the drug and 15 u g of estradiol; assay type: ADME, organism-based
Rattus norvegicus [21] = assay: Tested in vivo for the biodistribution in rat muscle at 1 hour after intravenous dose of 50 microCi of the drug and 15 ug of estradiol; assay type: ADME, organism-based, Muscle tissue; in short: as §1
Rattus norvegicus [22] = assay: Tested in vivo for the biodistribution in rat ovaries after 3 hours following an intravenous dose of 50 microCi of drug in 10%ethanol saline; assay type: ADME, organism-based, Female gonad; in short: as §1
Rattus norvegicus [23] = assay: Tested in vivo for the biodistribution in rat uterus/muscle after 3 hours following an intravenous dose of 50 microCi of drug in 10%ethanol saline; assay type: ADME, organism-based, Muscle tissue; in short: as §2
Rattus norvegicus [24] = assay: Tested in vivo for the biodistribution in rat ovaries at 1 hour after intravenous dose of 50 microCi of drug in 10%ethanol saline; assay type: ADME, organism-based, Female gonad; in short: as §1
Rattus norvegicus [25] = assay: Tested in vivo for the biodistribution in rat uterus after 3 hours following an intravenous dose of 50 microCi of drug in 10%ethanol saline; assay type: ADME, organism-based; in short: as §1
Rattus norvegicus [26] = assay: Tested in vivo for the biodistribution in rat kidney at 1 hour after intravenous dose of 50 microCi of drug in 10%ethanol saline; assay type: ADME, organism-based; in short: as §3
Rattus norvegicus [27] = assay: Tested in vivo for the biodistribution in rat fat at 1 hour after intravenous dose of 50 microCi of the drug and 15 ug of estradiol; assay type: ADME, organism-based, Adipose tissue
Rattus norvegicus [28] = assay: Tested in vivo for the biodistribution in rat kidney at 1 hour after intravenous dose of 50 microCi of the drug and 15 u g of estradiol; assay type: ADME, organism-based; in short: as §1
Rattus norvegicus [29] = assay: Tested in vivo for the biodistribution in rat bone at 1 hour after intravenous dose of 50 microCi of the drug and 15 ug of estradiol; assay type: ADME, organism-based, Bone element
Rattus norvegicus [30] = assay: Tested in vivo for the biodistribution in rat liver at 1 hour after intravenous dose of 50 microCi of the drug and 15 u g of estradiol; assay type: ADME, organism-based; in short: as §1
Rattus norvegicus [31] = assay: Tested in vivo for the biodistribution in rat muscle at 1 hour after intravenous dose of 50 microCi of drug in 10%ethanol saline; assay type: ADME, organism-based, Muscle tissue; in short: as §1
Rattus norvegicus [32] = assay: Tested in vivo for the biodistribution in rat kidney after 3 hours following an intravenous dose of 50 microCi of drug in 10%ethanol saline; assay type: ADME, organism-based; in short: as §3
Rattus norvegicus [33] = assay: Tested in vivo for the biodistribution in blood of female rat after 3 hours following an intravenous dose of 50 microCi of drug in 10%ethanol saline; assay type: ADME, organism-based; in short: as §3
Rattus norvegicus [34] = assay: Tested in vivo for the biodistribution in rat uterus/muscle at 1 hour after intravenous dose of 50 microCi of drug in 10%ethanol saline; assay type: ADME, organism-based, Muscle tissue; in short: as §2
[35] = biological target: T1, Estrogen receptor (Rattus norvegicus); remark: listed apart in the source
Rattus norvegicus [36] = assay: Tested in vivo for the biodistribution in rat fat at 1 hour after intravenous dose of 50 microCi of drug in 10%ethanol saline; assay type: ADME, organism-based, Adipose tissue; in short: as §3
Rattus norvegicus [37] = assay: Tested in vivo for the biodistribution in rat bone at 1 hour after intravenous dose of 50 microCi of drug in 10%ethanol saline; assay type: ADME, organism-based, Bone element; in short: as §3
Rattus norvegicus [38] = assay: Tested in vivo for the biodistribution in rat uterus at 1 hour after intravenous dose of 50 microCi of drug in 10%ethanol saline; assay type: ADME, organism-based; in short: as §2

Injected (dose/g) (Rattus norvegicus [1]): 0.893%
Injected (Rattus norvegicus [2]): 1.178%
Injected (dose/g) (Rattus norvegicus [3]): 3.73%
Injected (dose/g) (Rattus norvegicus [4]): 41.7%
Injected (Rattus norvegicus [5]): 0.148%
NSB [6]: 0.39
Injected (Rattus norvegicus [7]): 0.671%
relative binding affinity (RBA) [8]: 0.062
Injected (dose/g) (Rattus norvegicus [9]): 0.135%
Injected (dose/g) (Rattus norvegicus [10]): 0.175%
Injected (dose/g) (Rattus norvegicus [12]): 0.107%
logP [13]: 2.35
Injected (dose/g) (Rattus norvegicus [14]): 4.49%
Injected (dose/g) (Rattus norvegicus [15]): 0.391%
Injected (Rattus norvegicus [16]): 0.646%
relative binding affinity (RBA) [17]: 0.087
Injected (Rattus norvegicus [18]): 0.417%
Injected (Rattus norvegicus [19]): 43.47%
Injected (Rattus norvegicus [20]): 0.184%
Injected (Rattus norvegicus [21]): 0.149%
Injected (Rattus norvegicus [22]): 1.409%
Injected (Rattus norvegicus [23]): 47.73%
Injected (Rattus norvegicus [24]): 2.466%
Injected (Rattus norvegicus [25]): 4.813%
Injected (Rattus norvegicus [26]): 0.946%
Injected (Rattus norvegicus [27]): 0.338%
Injected (dose/g) (Rattus norvegicus [28]): 0.579%
Injected (dose/g) (Rattus norvegicus [29]): 0.604%
Injected (Rattus norvegicus [30]): 1.397%
Injected (dose/g) (Rattus norvegicus [31]): 0.251%
Injected (Rattus norvegicus [32]): 0.429%
Injected (Rattus norvegicus [33]): 0.117%
Injected (dose/g) (Rattus norvegicus [34]): 25.57%
BSI [35]: 34
Injected (Rattus norvegicus [36]): 0.516%
Injected (dose/g) (Rattus norvegicus [37]): 0.515%
Injected (dose/g) (Rattus norvegicus [38]): 6.12%
Structure (SMILES): CO[C@H]1C[C@]2(C)[C@@H](O)[C@@H](F)C[C@H]2[C@@H]2CCc3cc(O)ccc3[C@H]21
Injected [11]: 0.402%
